According to ChEMBL document CHEMBL4602705, “Discovery of N-Cyano-sulfoximineurea Derivatives as Potent and Orally Bioavailable NLRP3 Inflammasome Inhibitors” (ACS Med Chem Lett, 2020):

Tests used:
[1] = target: T1, NACHT, LRR and PYD domains-containing protein 3 (Homo sapiens, UniProt Q96P20); assay: Inhibition of NLRP3 inflammasome activation in LPS-primed human THP1 cells assessed as reduction in IL-1beta level preincubated for 1 hr followed by addition of ATP and nigericin further incubated for 1 hrs and measured post ATP addition 1 hr by ELISA method; type: cell-based, THP-1
[2] = AUC in C57/BL6 mouse at 3 mg/kg, po measured up to 24 hrs by LC-MS/MS analysis; type: ADME, organism-based; parameters: dose 3 mg/kg, time < 24 hr, route oral; settings: in vivo
How it was run: (§1)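 Mouse PK, composite design, n = 3 per time point, mean values. Dosed 3 mg/kg po in 1% Tween 80 + 99% (0.5%) methyl cellulose in water; 1 mg/kg iv in 5% NMP + 5% solutol + 90% normal saline for bioavailability reference.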

[3] = Half life in C57/BL6 mouse at 3 mg/kg, po measured up to 24 hrs by LC-MS/MS analysis; type: ADME, organism-based; settings: in vivo; how it was run: as §1
[4] = Oral bioavailability in C57/BL6 mouse at 3 mg/kg measured up to 24 hrs by LC-MS/MS analysis; type: ADME, organism-based; settings: in vivo; how it was run: as §1
[5] = target: T1, NACHT, LRR and PYD domains-containing protein 3; assay: Inhibition of NLRP3 inflammasome activation in LPS-primed human THP1 cells assessed as reduction in IL-1beta level at 1 uM preincubated for 1 hr followed by addition of ATP and nigericin further incubated for 1 hrs and measured post ATP addition 1 hr by ELISA method relative to control; type: cell-based; settings: THP-1
Mus musculus = assay: Inhibition of LPS-induced serum IL-1beta production in C57/BL6 mouse at 10 mg/kg, po post-challenge with LPS for 2 hrs followed by ATP-challenge and measured after 30 mins by ELISA method relative to control; type: functional
How it was run: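 Acute LPS+ATP challenge model in female C57BL/6 mice, n = 6/group; single oral dose 10 mg/kg in 1% Tween 80 and 99% methyl cellulose (0.5%); IL-1β compared with vehicle control; error bars SEM.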

T1 sequence (Q96P20 whole entry, the tested form may be a part): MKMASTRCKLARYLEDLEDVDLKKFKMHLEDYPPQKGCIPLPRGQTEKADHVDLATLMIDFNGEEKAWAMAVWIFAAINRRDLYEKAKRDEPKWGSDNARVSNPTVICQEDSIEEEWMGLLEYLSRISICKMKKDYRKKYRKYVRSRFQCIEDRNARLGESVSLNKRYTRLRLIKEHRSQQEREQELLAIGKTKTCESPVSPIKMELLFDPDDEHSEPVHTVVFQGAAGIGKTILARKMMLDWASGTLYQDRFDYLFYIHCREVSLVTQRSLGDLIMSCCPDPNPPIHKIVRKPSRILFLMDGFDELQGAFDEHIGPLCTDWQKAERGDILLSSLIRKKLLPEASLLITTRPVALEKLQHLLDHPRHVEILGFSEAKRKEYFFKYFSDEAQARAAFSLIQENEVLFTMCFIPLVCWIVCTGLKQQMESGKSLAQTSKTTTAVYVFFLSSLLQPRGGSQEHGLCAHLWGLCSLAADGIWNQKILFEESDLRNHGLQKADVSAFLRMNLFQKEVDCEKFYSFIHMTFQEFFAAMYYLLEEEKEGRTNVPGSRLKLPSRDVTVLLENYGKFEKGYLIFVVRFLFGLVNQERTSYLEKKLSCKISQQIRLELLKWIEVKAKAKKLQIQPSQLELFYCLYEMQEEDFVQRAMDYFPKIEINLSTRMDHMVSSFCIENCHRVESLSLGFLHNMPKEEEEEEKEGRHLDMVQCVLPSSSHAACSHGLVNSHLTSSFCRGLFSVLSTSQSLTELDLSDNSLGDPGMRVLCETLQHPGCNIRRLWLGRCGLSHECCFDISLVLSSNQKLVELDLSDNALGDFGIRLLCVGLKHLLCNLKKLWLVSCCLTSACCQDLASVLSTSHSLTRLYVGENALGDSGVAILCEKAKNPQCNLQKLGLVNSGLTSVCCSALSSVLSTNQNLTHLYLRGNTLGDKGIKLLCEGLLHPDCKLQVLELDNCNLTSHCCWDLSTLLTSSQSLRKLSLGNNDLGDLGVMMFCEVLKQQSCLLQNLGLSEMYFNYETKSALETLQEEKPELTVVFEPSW

## Cc1ccc(S(=O)(=O)NC(=O)C(=O)Nc2c3c(cc4c2CCC4)CCC3)cc1
[1]
  IC50: > 1000 nM

## N#CN=S(=O)(NC(=O)Nc1c2c(cc3c1CCC3)CCC2)c1cccnc1 (stereo unspecified)
[2]
  AUC at 24 h: 1280 ng·h/mL
[3]
  half-life: 1.66 h
[4]
  bioavailability: 24%

## CON=S(=O)(NC(=O)Nc1c2c(cc3c1CCC3)CCC2)c1ccc(C)cc1 (stereo unspecified)
[1]
  IC50: > 1000 nM

## Cc1ccc(S(=O)(=NCC(F)(F)F)NC(=O)Nc2c3c(cc4c2CCC4)CCC3)cc1 (stereo unspecified)
[1]
  IC50: > 1000 nM

## Cc1ccc(S(=O)(=O)NC(=O)Cc2c3c(cc4c2CCC4)CCC3)cc1
[1]
  IC50: > 1000 nM

## CCOC(=O)N=S(=O)(NC(=O)Nc1c2c(cc3c1CCC3)CCC2)c1ccc(C)cc1 (stereo unspecified)
[1]
  IC50: > 1000 nM

## N#CC(NC(=O)Nc1c2c(cc3c1CCC3)CCC2)c1ccccc1 (stereo unspecified)
[1]
  IC50: > 1000 nM
[5]
  inhibition: < 50%

## Cc1ccc(S(=O)(=O)Nc2c(Nc3c4c(cc5c3CCC5)CCC4)c(=O)c2=O)cc1
[1]
  IC50: > 1000 nM

## Cc1ccc(S(=O)(=Nc2ccn[nH]2)NC(=O)Nc2c3c(cc4c2CCC4)CCC3)cc1 (stereo unspecified)
[1]
  IC50: > 1000 nM

## Cc1ccc(S(=O)(=O)NC(=O)C(=O)c2c3c(cc4c2CCC4)CCC3)cc1
[1]
  IC50: > 1000 nM

## O=C(Nc1c2c(cc3c1CCC3)CCC2)NC1(c2ccccc2)COC1
[1]
  IC50: > 1000 nM

## N#CN=S(=O)(NC(=O)Nc1c2c(cc3c1CCC3)CCC2)c1ccccn1 (stereo unspecified)
[2]
  AUC at 24 h: 8200 ng·h/mL
[3]
  half-life: 5.2 h
[4]
  bioavailability: 97%
Mus musculus
  inhibition in vivo at 10 mg/kg: 57%

## Cc1ccc(S(=O)(=O)N/C(=N\C#N)Nc2c3c(cc4c2CCC4)CCC3)cc1
[1]
  IC50: > 1000 nM

## CC(=O)N=S(=O)(NC(=O)Nc1c2c(cc3c1CCC3)CCC2)c1ccc(C)cc1 (stereo unspecified)
[1]
  IC50: > 1000 nM

## Cc1ccc(S(=O)(=NC(N)=O)NC(=O)Nc2c3c(cc4c2CCC4)CCC3)cc1 (stereo unspecified)
[1]
  IC50: > 1000 nM

## O=C(Nc1c2c(cc3c1CCC3)CCC2)NC(c1ccccc1)C(F)(F)F (stereo unspecified)
[1]
  IC50: > 1000 nM
[5]
  inhibition: < 50%

## Cc1ccc(S(=O)(=NC#N)NC(=O)Nc2c3c(cc4c2CCC4)CCC3)cc1 (stereo unspecified)
[2]
  AUC at 24 h: 4200 ng·h/mL
[3]
  half-life: 2.91 h
[4]
  bioavailability: 56%
Mus musculus
  inhibition in vivo at 10 mg/kg: 44%

## Cc1ccc(S(=O)(=O)NS(=O)(=O)Nc2c3c(cc4c2CCC4)CCC3)cc1
[1]
  IC50: > 1000 nM

## Cc1ccc(S(=O)(=NC#N)NC(=O)Nc2c3c(cc4c2CCC4)CCC3)cc1F (stereo unspecified)
[2]
  AUC at 24 h: 3200 ng·h/mL
[3]
  half-life: 2.38 h
[4]
  bioavailability: 59%
Mus musculus
  inhibition in vivo at 10 mg/kg: 50%

## Cc1ccc(S(=O)(=Nc2ccc(F)cc2)NC(=O)Nc2c3c(cc4c2CCC4)CCC3)cc1 (stereo unspecified)
[1]
  IC50: > 1000 nM

## N#CN=S(=O)(NC(=O)Nc1c2c(cc3c1CCC3)CCC2)c1cccc(C#N)c1 (stereo unspecified)
[2]
  AUC at 24 h: 1200 ng·h/mL
[3]
  half-life: 1.13 h
[4]
  bioavailability: 40%

## Cc1ccc(S(=O)(=O)NC(=O)C(O)c2c3c(cc4c2CCC4)CCC3)cc1 (stereo unspecified)
[1]
  IC50: > 1000 nM

## CN=S(=O)(NC(=O)Nc1c2c(cc3c1CCC3)CCC2)c1ccc(C)cc1 (stereo unspecified)
[1]
  IC50: > 1000 nM

## N#CN=S(=O)(NC(=O)Nc1c2c(cc3c1CCC3)CCC2)c1ccc(C#N)cc1 (stereo unspecified)
[2]
  AUC at 24 h: 800 ng·h/mL
[3]
  half-life: 1.03 h
[4]
  bioavailability: 27%
